A short description of series [1]: folding enthalpy; higher = less favourable; fluorescence melt of hairpins on a sequencing array, two-state fit. The conditions noted are these: sodium 0.088 M. The procedure, abridged: (§1)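 On a sequenced MiSeq flow cell, library hairpins with annealed Cy3 and quencher oligos were imaged for Cy3 fluorescence in 2.5 °C steps up to 60 °C, in 50 mM Na-HEPES pH 8.0, 25 mM NaCl. Normalisation used pre-quench Cy3 and control constructs. Bootstrapped two-state fits gave melting temperature and folding enthalpy, combined by inverse variance across four replicates and with fitted temperatures raised by 9.35 °C to match UV melts.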

Series [2] is described as follows: melting temperature; fluorescence melt of hairpins on a sequencing array, two-state fit, raised by 9.35 °C to match UV melts. The conditions noted are these: sodium 0.088 M. In short, it runs like this:
as §1

For the sequence GTCGTAGGAAACTATGGC (.(.(((....))).).), in series [1], the folding enthalpy is -17.8 kcal/mol. Further, the Tm in series [2] stood at 32 °C.
The corresponding values for GTCGTCCGAAAGGATGAC (((.(((....))).))) are -54.4 kcal/mol and 62.1 °C.
The corresponding values for GTCGTCGAAAGACCGAC ((((((....))).))) are -23.5 kcal/mol and 50.7 °C.
As to GTCGTCGAAAGACCTGAC ((((((....)))..))), the folding enthalpy in series [1] is -14.7 kcal/mol. In addition, the Tm in series [2] worked out at 31.7 °C.
The corresponding values for GTCGTCGAAAGACTAGAC ((((((....)))..))) are -18.4 kcal/mol and 42.5 °C.
The corresponding values for GTCGTCGAAAGACTCGAC ((((((....)))..))) are -14.9 kcal/mol and 38.6 °C.
Consider GTCGTCGAAAGACTGGAC ((((((....)))..))), for which the folding enthalpy in series [1] was -20.7 kcal/mol. The Tm in series [2] is 39.2 °C.
The corresponding values for GTCGTGGAAACACGAC ((((((....)))))) are -35.4 kcal/mol and 68.5 °C.
For the sequence GTCGTGGGAAACCATGGC (.(.(((....))).).), the folding enthalpy in series [1] is -25.6 kcal/mol. For the same sequence, the Tm in series [2] was determined as 40.6 °C.
Turning to GTCGTGGGAAACCGTGAC (((..((....))..))), the folding enthalpy in series [1] was -25.9 kcal/mol. In series [2], the Tm was 36.7 °C.
The corresponding values for GTCGTGGGAAACTACGAC (((((.(....).))))) are -37.3 kcal/mol and 53.9 °C.
The corresponding values for GTCGTTCGAAAGAAAGAC (((.(((....))).))) are -31.2 kcal/mol and 47.8 °C.
The corresponding values for GTCTAACCGAAAGGTGAC (((..(((....)))))) are -17.6 kcal/mol and 42.2 °C.
Turning to GTCTACCGAAAGGTCGAC (((.(((....))).))), in series [1], the folding enthalpy was -33.9 kcal/mol. In addition, the Tm in series [2] was determined as 48.7 °C.
The corresponding values for GTCTACCGAAAGGTTGAC (((.(((....))).))) are -40.5 kcal/mol and 52.6 °C.
The corresponding values for GTCTACGAAAGTAGGAC ((((((....))).))) are -16.5 kcal/mol and 44 °C.
With GTCTACGAAAGTAGTGAC ((((((....)))..))), in series [1], the folding enthalpy was -14.3 kcal/mol. Besides, the Tm in series [2] came out at 33.4 °C.
Consider GTCTACGAAAGTATTGAC ((((((....)))..))), for which the folding enthalpy in series [1] was -19.5 kcal/mol. The Tm in series [2] is 30.2 °C.
The corresponding values for GTCTACGCGAAAGCGGAC (((..(((....)))))) are -12.7 kcal/mol and 41.3 °C.
The corresponding values for GTCTAGCGAAAGCTCGAC (((.(((....))).))) are -28.2 kcal/mol and 50 °C.
The corresponding values for GTCTAGCGAAAGCTGAC (((.(((....)))))) are -21.1 kcal/mol and 50.5 °C.
Take GTCTATCGAAAGATGGAC (((.(((....))).))): in series [1], the folding enthalpy was -30.9 kcal/mol. The Tm in series [2] stood at 51.7 °C.
The corresponding values for GTCTATGGAAACATAGGC (.(((((....))))).) are -30.7 kcal/mol and 44 °C.
The corresponding values for GTCTCACGAAAGTGGAC (((.(((....)))))) are -20.7 kcal/mol and 47.2 °C.
The corresponding values for GTCTCATCGAAAGATGAC (((..(((....)))))) are -10.9 kcal/mol and 35.4 °C.
GTCTCCCCGAAAGGGGAC (((..(((....)))))): the folding enthalpy in series [1] was -7.01 kcal/mol. The Tm in series [2] came to 37.8 °C.
The corresponding values for GTCTCCGAAAGGATAGAC ((((((....)))..))) are -23.8 kcal/mol and 41 °C.
The corresponding values for GTCTCCGGAAACGAAGAC ((((.((....)).)))) are -25.9 kcal/mol and 41.9 °C.
The corresponding values for GTCTCCGGAAACGGGGAC (((.(((....))).))) are -41.1 kcal/mol and 57.7 °C.
With GTCTCGGGAAACTGAGGC (.(((.(....).))).), the folding enthalpy in series [1] was -30.8 kcal/mol. For the same sequence, in series [2], the Tm was determined as 38.8 °C.
The corresponding values for GTCTCTGGAAACAGGGAC (((.(((....))).))) are -27.4 kcal/mol and 48.9 °C.
The corresponding values for GTCTCTGGAAACGGAGAC (((((.(....).))))) are -34.7 kcal/mol and 50.8 °C.
The corresponding values for GTCTCTTCGAAAGAAGAC (((..(((....)))))) are -9.3 kcal/mol and 32 °C.
Take GTCTGAGGAAACTCAGGC (.(((((....))))).): in series [1], the folding enthalpy is -32.2 kcal/mol. Also, in series [2], the Tm turned out to be 49.5 °C.
The corresponding values for GTCTGCGAAAGCAAAGAC ((((((....)))..))) are -19.1 kcal/mol and 50.1 °C.
On to GTCTGCGAAAGCAACGAC ((((((....)))..))), for which, in series [1], the folding enthalpy is -13.1 kcal/mol. The Tm in series [2] worked out at 44.9 °C.
The corresponding values for GTCTGCGAAAGCAAGGAC ((((((....)))..))) are -17.5 kcal/mol and 43.2 °C.
